In ChEMBL document CHEMBL2424608, “Discovery of novel N-substituted carbazoles as neuroprotective agents with potent anti-oxidative activity” (Eur J Med Chem, 2013):
The source made the active and inactive calls. No cut-off for these calls is given here.

Legend:
HT-22 [1] = test: Neuroprotective activity against mouse HT22 cells assessed as inhibition of glutamate-induced cell injury pretreated at 10 uM for 30 mins measured after 24 hrs by MTT assay; type: functional
Procedure, shortened: (§1)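 HT22 mouse hippocampal cells in DMEM/10% FBS at 37 °C, 5% CO2, seeded at 4000 cells/well. Compound (30 mM DMSO stock, diluted in medium) added 30 min before glutamate (2 mM) or HCA (500 µM), then 24 h exposure. Controls get vehicle. Viability by MTT (500 µg/mL, 1 h, 37 °C), DMSO solubilisation, A570 relative to control = 100%. n = 6.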

HT-22 [2] = test: Neuroprotective activity against mouse HT22 cells assessed as inhibition of HCA-induced cell injury pretreated at 30 uM for 30 mins measured after 24 hrs by MTT assay; type: functional; procedure, shortened: as §1
HT-22 [3] = test: Neuroprotective activity against mouse HT22 cells assessed as inhibition of glutamate-induced cell injury pretreated at 3 uM for 30 mins measured after 24 hrs by MTT assay; type: functional; procedure, shortened: as §1
HT-22 [4] = test: Neuroprotective activity against mouse HT22 cells assessed as inhibition of HCA-induced cell injury pretreated at 3 uM for 30 mins measured after 24 hrs by MTT assay; type: functional; procedure, shortened: as §1
HT-22 [5] = test: Neuroprotective activity against mouse HT22 cells assessed as inhibition of HCA-induced cell injury pretreated at 10 uM for 30 mins measured after 24 hrs by MTT assay; type: functional; procedure, shortened: as §1
HT-22 [6] = test: Neuroprotective activity against mouse HT22 cells assessed as inhibition of glutamate-induced cell injury pretreated at 30 uM for 30 mins measured after 24 hrs by MTT assay; type: functional; procedure, shortened: as §1
HT-22 [7] = test: Neuroprotective activity against mouse HT22 cells assessed as inhibition of glutamate-induced ROS production pretreated for 30 mins measured after 10 hrs by DHE-based fluorescence assay; type: functional, cell-based
Procedure, shortened: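 HT22 cells get compound for 30 min, then glutamate (2 mM). After exposure, cells are washed with PBS pH 7.4 and loaded with DHE at 10 µM in serum-free DMEM for 30 min. Fluorescence microscopy plus plate-reader intensity at ex 485/em 595 nm.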

HT-22 [8] = test: Cytotoxicity against mouse HT22 cells at 30 uM by LDH assay; type: cell-based; details: ht-22, 30 µM
Procedure, shortened: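 HT22 cells given compound alone at 30 µM; cytotoxicity read by LDH release assay.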

HT-22 [9] = test: Neuroprotective activity against mouse HT22 cells assessed as inhibition of glutamate-induced GSH depletion pretreated at 10 to 30 uM for 30 mins measured after 10 hrs by glutathione assay kit
HT-22 [10] = test: Neuroprotective activity against mouse HT22 cells assessed as inhibition of glutamate-induced cell shrinkage and debris pretreated at 3 uM for 30 mins measured after 24 hrs by phase-contrast microscopy; type: functional, cell-based
Procedure, shortened: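 HT22 cells get compound 30 min before glutamate (2 mM). Morphology is viewed by inverted phase-contrast microscopy.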

HT-22 [11] = test: Neuroprotective activity against mouse HT22 cells assessed as inhibition of glutamate-induced cell injury pretreated for 30 mins measured after 24 hrs by MTT assay; type: functional, cell-based; procedure, shortened: as §1

| Compound | inhibition at 10 µM (HT-22 [1]) | inhibition at 30 µM (HT-22 [2]) | inhibition at 3 µM (HT-22 [3]) | inhibition at 3 µM (HT-22 [4]) | inhibition at 10 µM (HT-22 [5]) | inhibition at 30 µM (HT-22 [6]) | inhibition (HT-22 [7]) | Activity (HT-22 [8]) | inhibition (HT-22 [9]) | inhibition (HT-22 [10]) | inhibition (HT-22 [11]) | inhibition (HT-22 [2]) | inhibition (HT-22 [6]) |
| --- | --- | --- | --- | --- | --- | --- | --- | --- | --- | --- | --- | --- | --- |
| COc1ccc2c3ccccc3n(S(=O)(=O)c3ccc(C)cc3)c2c1 | 2% | 0% | 0.8% | 0% | 0% | 4% |  |  |  |  |  |  |  |
| COc1ccc2c(c1)c1ccccc1n2-c1ccc(C(C)(C)C)cc1 | 0% | 0% | 0% | 0% | 0% | 0% |  |  |  |  |  |  |  |
| Cc1ccc(S(=O)(=O)n2c3ccccc3c3ccc4ccccc4c32)cc1 | 16% | 30% | 4% | 18% | 30% | 26% |  |  |  |  |  |  |  |
| Cc1ccc(S(=O)(=O)n2c3ccccc3c3ccccc32)cc1 | 10% | 34% | 0% | 4% | 13% | 47% |  |  |  |  |  |  |  |
| Cc1ccc(-n2c3ccccc3c3ccccc32)nc1 | 0% | 12% | 0% | 0% | 5% | 5% |  |  |  |  |  |  |  |
| Cc1ccc(-n2c3ccccc3c3ccc(-c4ccccc4)cc32)cc1 | 69% | 44% | 63% | 64% | 77% | 50% | Dose-dependent effect | Non-toxic | inactive | Active | Dose-dependent effect |  |  |
| Cc1ccc(-n2c3ccccc3c3ccccc32)cc1 | 0% | 0% | 0% | 0% | 0% | 0% |  |  |  |  |  |  |  |
| c1ccc(-n2c3ccccc3c3ccccc32)cc1 | 7% | 5% | 0% | 0% | 0% | 6% |  |  |  |  |  |  |  |
| Cc1ccc(S(=O)(=O)n2c3ccccc3c3ccc(-c4ccccc4)cc32)cc1 | 19% | 30% | 12% | 11% | 18% | 30% |  |  |  |  |  |  |  |
| c1ccc2c(c1)oc1ccccc12 |  |  |  |  |  |  |  |  |  |  |  | inactive | inactive |
| Cc1ccc(-n2c3ccccc3c3ccc4ccccc4c32)cc1 | 0% | 0% | 0% | 0% | 0% | 0% |  |  |  |  |  |  |  |
| c1ccc2c(c1)sc1ccccc12 |  |  |  |  |  |  |  |  |  |  |  | inactive | inactive |
| COc1ccc2c(c1)c1ccccc1n2S(=O)(=O)c1ccc(C)cc1 | 3% | 0% | 0% | 0% | 0% | 5.2% |  |  |  |  |  |  |  |
| Fc1cccc(-n2c3ccccc3c3ccccc32)c1 | 0% | 0% | 0% | 0% | 0% | 0% |  |  |  |  |  |  |  |
| Cc1ccc(S(=O)(=O)n2c3ccccc3c3ccc(C(F)(F)F)cc32)cc1 | 10% | 38% | 0% | 0% | 6% | 42% |  |  |  |  |  |  |  |
| COc1ccc(-n2c3ccccc3c3ccccc32)cc1 | 25% | 71% | 3% | 0% | 32% | 59% |  |  |  |  |  |  |  |
| FC(F)(F)c1ccc(-n2c3ccccc3c3ccccc32)cc1 | 14% | 80% | 0% | 0% | 10% | 68% |  |  |  |  |  |  |  |
| OCCCCn1c2ccccc2c2ccccc21 | 1% | 12% | 0% | 0% | 1% | 4% |  |  |  |  |  |  |  |
| Clc1ccc(-n2c3ccccc3c3ccccc32)cc1 | 0% | 40% | 0% | 0% | 0% | 20% |  |  |  |  |  |  |  |
| Cc1ccc(S(=O)(=O)n2c3ccccc3c3ccc(C#N)cc32)cc1 | 2% | 0% | 3% | 0% | 0% | 7% |  |  |  |  |  |  |  |
| c1ccc2c(c1)c1ccccc1n2C1CCCCC1 | 8% | 10% | 3% | 7% | 8% | 20% |  |  |  |  |  |  |  |
| Brc1ccc(-n2c3ccccc3c3ccccc32)cc1 | 0% | 0% | 0% | 0% | 0% | 0% |  |  |  |  |  |  |  |
| CN(C)c1ccc(-n2c3ccccc3c3ccccc32)cc1 | 40% | 81% | 20% | 0% | 30% | 77% |  |  |  |  |  |  |  |
| CCCCn1c2ccccc2c2ccccc21 | 0% | 0% | 0% | 0% | 0% | 0% |  |  |  |  |  |  |  |
| CCc1ccc(S(=O)(=O)n2c3ccccc3c3ccccc32)cc1 | 3% | 30% | 0% | 0% | 6% | 28% |  |  |  |  |  |  |  |
| CC(C)(C)c1ccc(-n2c3ccccc3c3ccccc32)cc1 | 35% | 63% | 0% | 2% | 30% | 70% |  |  |  |  |  |  |  |
| Fc1ccc(-n2c3ccccc3c3ccccc32)cc1 | 0% | 0% | 0% | 0% | 0% | 0% |  |  |  |  |  |  |  |
